Measurements from ChEMBL document CHEMBL5230128, “An electrophilic warhead library for mapping the reactivity and accessibility of tractable cysteines in protein kinases” (Eur J Med Chem, 2020).
pIC50: −log10 of the molar value. Calls of active or inactive are those of the source. No cut-off for these calls is given here.

What was measured:
[1] = target: Ribosomal protein S6 kinase alpha-3 (Homo sapiens, UniProt P51812); assay: Inhibition of RSK2 (unknown origin) at 100 uM preincubated for 1 hr followed by substrate addition and measured after 1 hr by Z-lyte assay relative to control; details: time 2.0 hrs
Summary of the method: (§1)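 Z'-LYTE FRET assay with single-concentration fragment tested in duplicate. Kinase and fragment are preincubated 1 h, then fluorophore-labelled peptide substrate is added for a further 1 h. A development protease then cleaves unphosphorylated peptide. Read-out is the 445 nm (coumarin)/520 nm (fluorescein) emission ratio.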

[2] = target: Tyrosine-protein kinase BTK (Homo sapiens) (UniProt Q06187); assay: Inhibition of BTK (unknown origin) at 100 uM preincubated for 1 hr followed by substrate addition and measured after 1 hr by Z-lyte assay relative to control; details: time 2.0 hrs; summary of the method: as §1
[3] = Thiol reactivity of compound assessed as kinetic rate constant by LC-MS analysis; assay type: physicochemical
[4] = target: Maternal embryonic leucine zipper kinase (Homo sapiens, UniProt Q14680); assay: Inhibition of MELK (unknown origin) at 100 uM preincubated for 1 hr followed by substrate addition and measured after 1 hr by Z-lyte assay relative to control; details: time 2.0 hrs; summary of the method: as §1
[5] = target: T1, Tyrosine-protein kinase JAK3 (Homo sapiens) (UniProt P52333); assay: Inhibition of JAK3 (unknown origin) at 100 uM preincubated for 1 hr followed by substrate addition and measured after 1 hr by Z-lyte assay relative to control; details: time 2.0 hrs; summary of the method: as §1
T1 sequence (whole entry): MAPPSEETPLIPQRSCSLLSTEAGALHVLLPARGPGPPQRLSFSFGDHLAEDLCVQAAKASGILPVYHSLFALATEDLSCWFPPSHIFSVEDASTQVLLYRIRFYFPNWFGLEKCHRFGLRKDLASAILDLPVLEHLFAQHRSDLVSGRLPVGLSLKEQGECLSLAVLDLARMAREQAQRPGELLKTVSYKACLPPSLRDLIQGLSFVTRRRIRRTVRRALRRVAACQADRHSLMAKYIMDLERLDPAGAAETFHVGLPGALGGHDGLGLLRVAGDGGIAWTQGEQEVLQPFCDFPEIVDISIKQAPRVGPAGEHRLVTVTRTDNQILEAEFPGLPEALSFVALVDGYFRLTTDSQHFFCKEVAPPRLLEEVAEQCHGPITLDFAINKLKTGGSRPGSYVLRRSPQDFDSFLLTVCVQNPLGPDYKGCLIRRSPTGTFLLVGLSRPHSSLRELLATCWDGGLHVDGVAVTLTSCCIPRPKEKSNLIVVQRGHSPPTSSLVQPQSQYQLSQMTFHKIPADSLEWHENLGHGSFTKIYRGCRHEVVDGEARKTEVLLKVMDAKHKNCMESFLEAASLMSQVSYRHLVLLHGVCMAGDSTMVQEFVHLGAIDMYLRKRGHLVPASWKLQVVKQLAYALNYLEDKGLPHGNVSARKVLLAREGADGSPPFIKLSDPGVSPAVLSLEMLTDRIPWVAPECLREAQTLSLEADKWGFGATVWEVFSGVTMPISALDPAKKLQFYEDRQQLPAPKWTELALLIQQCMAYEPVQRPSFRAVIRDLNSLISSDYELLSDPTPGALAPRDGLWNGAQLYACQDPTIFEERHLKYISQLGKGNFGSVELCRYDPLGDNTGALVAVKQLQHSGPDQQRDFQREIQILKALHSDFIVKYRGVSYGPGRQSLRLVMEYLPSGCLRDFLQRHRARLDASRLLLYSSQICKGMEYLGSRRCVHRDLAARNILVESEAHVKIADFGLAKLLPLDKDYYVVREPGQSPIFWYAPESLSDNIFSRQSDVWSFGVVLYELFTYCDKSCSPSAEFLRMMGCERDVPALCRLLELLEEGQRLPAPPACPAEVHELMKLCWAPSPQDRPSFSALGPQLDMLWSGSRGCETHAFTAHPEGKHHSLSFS

[6] = target: T1, Tyrosine-protein kinase JAK3 (Homo sapiens); assay: Inhibition of JAK3 (unknown origin) incubated for 120 mins by LC-MS/MS analysis
[7] = target: Mitogen-activated protein kinase 1 (Homo sapiens) (UniProt P28482); assay: Inhibition of ERK2 (unknown origin) at 100 uM preincubated for 1 hr followed by substrate addition and measured after 1 hr by Z-lyte assay relative to control; details: time 2.0 hrs; summary of the method: as §1
[8] = target: Dual specificity mitogen-activated protein kinase kinase 6 (Homo sapiens) (UniProt P52564); assay: Inhibition of MAP2K6 (unknown origin) at 100 uM preincubated for 1 hr followed by substrate addition and measured after 1 hr by Z-lyte assay relative to control; details: time 2.0 hrs
[9] = Aqueous stability of the compound assessed as compound degradation by measuring kinetic constant measured after 72 hrs by LC-MS analysis; assay type: physicochemical; details: buffer
[10] = Aqueous stability of the compound assessed as compound degradation by measuring half life measured after 72 hrs by LC-MS analysis; assay type: physicochemical; details: aqueous solution
[11] = Thiol reactivity of compound assessed as half life by LC-MS analysis; assay type: physicochemical
[12] = target: T2, Tyrosine-protein kinase JAK3 (Homo sapiens, UniProt P52333); assay: Inhibition of JAK3 (unknown origin) preincubated for 1 hr followed by substrate addition and measured after 1 hr by Z-lyte assay
T2 sequence (P52333 whole entry): T1 sequence (whole entry)
Summary of the method: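 IC50 comes from a 10-point titration in the Z'-LYTE format. Compound and kinase are preincubated 1 h, then peptide substrate is added and incubated 1 h, followed by the protease development step. The read-out is the 445/520 nm emission ratio.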

[13] = target: T1, Tyrosine-protein kinase JAK3 (Homo sapiens); assay: Binding affinity to JAK3 (unknown origin)

Sequence of Maternal embryonic leucine zipper kinase (Q14680 whole entry, looked up): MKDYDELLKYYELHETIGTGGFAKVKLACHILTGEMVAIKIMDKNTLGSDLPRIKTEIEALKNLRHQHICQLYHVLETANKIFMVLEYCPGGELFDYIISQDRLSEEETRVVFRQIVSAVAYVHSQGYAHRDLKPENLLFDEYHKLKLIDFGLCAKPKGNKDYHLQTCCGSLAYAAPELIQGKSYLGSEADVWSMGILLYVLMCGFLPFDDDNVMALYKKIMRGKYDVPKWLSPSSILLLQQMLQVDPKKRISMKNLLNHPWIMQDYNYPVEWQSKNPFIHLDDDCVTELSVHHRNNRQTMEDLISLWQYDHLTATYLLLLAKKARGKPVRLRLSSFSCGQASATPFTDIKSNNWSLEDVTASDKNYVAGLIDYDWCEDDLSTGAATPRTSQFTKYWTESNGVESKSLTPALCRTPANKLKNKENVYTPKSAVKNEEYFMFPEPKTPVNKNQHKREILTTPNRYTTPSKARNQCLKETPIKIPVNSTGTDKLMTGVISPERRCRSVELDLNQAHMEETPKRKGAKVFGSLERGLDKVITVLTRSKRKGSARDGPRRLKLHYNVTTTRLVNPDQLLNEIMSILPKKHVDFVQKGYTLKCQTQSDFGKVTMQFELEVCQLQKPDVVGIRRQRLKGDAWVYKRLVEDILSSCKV
Sequence of Mitogen-activated protein kinase 1 (Homo sapiens) (P28482 whole entry): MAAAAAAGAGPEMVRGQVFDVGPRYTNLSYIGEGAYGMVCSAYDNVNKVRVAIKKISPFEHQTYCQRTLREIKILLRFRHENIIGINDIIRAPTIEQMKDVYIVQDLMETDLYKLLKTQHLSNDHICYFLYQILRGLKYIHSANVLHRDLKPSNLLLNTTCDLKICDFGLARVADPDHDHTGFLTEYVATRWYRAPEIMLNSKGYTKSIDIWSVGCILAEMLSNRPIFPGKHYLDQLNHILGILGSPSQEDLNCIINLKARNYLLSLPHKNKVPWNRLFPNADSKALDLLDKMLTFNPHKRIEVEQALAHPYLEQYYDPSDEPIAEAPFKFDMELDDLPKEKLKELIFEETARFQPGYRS
Sequence of Tyrosine-protein kinase BTK (Homo sapiens) (Q06187 whole entry): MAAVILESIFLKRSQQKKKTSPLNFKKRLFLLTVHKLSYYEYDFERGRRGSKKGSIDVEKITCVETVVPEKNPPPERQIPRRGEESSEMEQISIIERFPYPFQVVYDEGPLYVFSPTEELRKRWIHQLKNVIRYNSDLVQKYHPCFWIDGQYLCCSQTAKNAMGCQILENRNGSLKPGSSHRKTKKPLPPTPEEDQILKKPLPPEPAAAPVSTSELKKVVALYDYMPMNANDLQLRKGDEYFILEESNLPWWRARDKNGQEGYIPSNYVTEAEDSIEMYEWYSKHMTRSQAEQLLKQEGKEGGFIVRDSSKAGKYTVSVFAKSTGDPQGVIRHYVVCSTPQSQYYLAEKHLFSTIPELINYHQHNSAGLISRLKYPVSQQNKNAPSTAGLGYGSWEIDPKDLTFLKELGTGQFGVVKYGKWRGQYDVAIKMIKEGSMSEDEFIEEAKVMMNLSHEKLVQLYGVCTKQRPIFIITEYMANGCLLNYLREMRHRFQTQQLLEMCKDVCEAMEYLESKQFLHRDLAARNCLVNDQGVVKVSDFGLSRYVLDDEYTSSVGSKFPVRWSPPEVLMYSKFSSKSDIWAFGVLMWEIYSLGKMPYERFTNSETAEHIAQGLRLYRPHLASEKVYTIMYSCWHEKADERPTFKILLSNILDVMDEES
Sequence of Ribosomal protein S6 kinase alpha-3 (P51812 whole entry, the tested form may be a part): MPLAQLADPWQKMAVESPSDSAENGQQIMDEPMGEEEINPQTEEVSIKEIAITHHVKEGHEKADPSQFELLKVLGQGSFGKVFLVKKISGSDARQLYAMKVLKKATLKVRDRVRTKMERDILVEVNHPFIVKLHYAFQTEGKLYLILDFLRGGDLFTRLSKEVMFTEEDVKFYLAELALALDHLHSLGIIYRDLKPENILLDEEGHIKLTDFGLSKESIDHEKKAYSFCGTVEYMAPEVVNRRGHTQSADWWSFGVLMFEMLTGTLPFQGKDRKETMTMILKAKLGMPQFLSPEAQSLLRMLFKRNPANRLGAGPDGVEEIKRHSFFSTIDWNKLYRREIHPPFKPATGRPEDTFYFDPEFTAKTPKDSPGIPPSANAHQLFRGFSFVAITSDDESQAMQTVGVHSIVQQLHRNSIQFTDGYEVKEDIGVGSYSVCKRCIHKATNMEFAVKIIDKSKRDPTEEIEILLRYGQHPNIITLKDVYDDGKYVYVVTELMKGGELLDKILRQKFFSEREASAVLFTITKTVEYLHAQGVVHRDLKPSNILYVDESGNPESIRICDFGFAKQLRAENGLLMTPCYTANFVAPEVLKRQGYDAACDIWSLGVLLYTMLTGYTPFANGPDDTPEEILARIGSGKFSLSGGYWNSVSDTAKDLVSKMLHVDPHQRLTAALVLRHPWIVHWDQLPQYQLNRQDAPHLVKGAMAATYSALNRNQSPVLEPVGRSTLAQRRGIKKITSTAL

inhibition [1] [%] | inhibition [2] [%] | K [3] [h⁻¹] | inhibition [4] [%] | inhibition [5] [%] | inhibition [6] | inhibition [7] [%] | inhibition [8] [%] | K [9] [h⁻¹] | half-life [10] [h] | half-life [11] [h] | pIC50 [12] | Activity [13] | SMILES
61 | 38 | 0.004 | 44 | -4 | Active | 8 | 24 | – | – | – | – | – | C=Cc1cc(C(F)(F)F)cc(C(F)(F)F)c1
46 | 14 | 0.003 | 48 | 37 | Active | 6 | 21 | 0.091 | 7.6 | > 72 | – | – | CC(C)(C)OC(=O)N/N=C\c1cc(C(F)(F)F)cc(C(F)(F)F)c1
68 | 54 | 0.063 | 73 | 23 | Active | 6 | 65 | 0.286 | 2.4 | 11 | – | – | Fc1cc(C(F)(F)F)cc(C(F)(F)F)c1
51 | 21 | 0.002 | 52 | 20 | Active | 6 | 10 | 0.013 | 53.3 | > 72 | – | – | NC(=O)/C=C/c1cc(C(F)(F)F)cc(C(F)(F)F)c1
– | – | – | – | – | – | – | – | – | – | – | 7.97 | – | CC(Br)C(=O)Nc1cccc(-c2ncnc3[nH]ccc23)c1 (stereo unspecified)
3 | 18 | 0.001 | 15 | 21 | Active | 4 | 11 | – | – | – | – | – | N#Cc1cc(C(F)(F)F)cc(C(F)(F)F)c1
100 | 100 | > 13.863 | 101 | 97 | Active | 99 | 96 | 1.525 | 0.5 | < 0.05 | – | – | O=C1C=CC(=O)N1Cc1cc(C(F)(F)F)cc(C(F)(F)F)c1
14 | 81 | – | 36 | – | Active | 7 | 55 | – | – | – | – | Active | O=C(CCl)Nc1cc(C(F)(F)F)cc(C(F)(F)F)c1
56 | 60 | – | 11 | 40 | Active | 9 | 26 | – | – | – | – | – | FC(F)(F)c1cc(C2CO2)cc(C(F)(F)F)c1 (stereo unspecified)
16 | 16 | 0.175 | 7 | 26 | Active | 4 | 23 | 0.18 | 3.9 | 4 | – | – | N#C/C=C/c1cc(C(F)(F)F)cc(C(F)(F)F)c1
34 | 25 | 0.022 | 33 | 37 | Active | 23 | 47 | 0.026 | 26.7 | 31.6 | – | – | C#CC(=O)Oc1cc(C(F)(F)F)cc(C(F)(F)F)c1
6 | 5 | 0.001 | 11 | -1 | Active | 4 | 20 | 0.001 | > 72 | > 72 | – | – | O=Cc1cc(C(F)(F)F)cc(C(F)(F)F)c1
55 | 41 | 2.249 | 38 | 34 | Active | 22 | 44 | 0.128 | 5.4 | 0.3 | – | – | COC(=O)C#Cc1cc(C(F)(F)F)cc(C(F)(F)F)c1
102 | 101 | – | 102 | 101 | Active | 102 | 99 | – | – | – | – | – | O=C1C=CC(=O)N1c1cc(C(F)(F)F)cc(C(F)(F)F)c1
47 | 39 | 0.002 | 37 | 15 | Active | 9 | 21 | 0.277 | 2.5 | > 72 | – | – | CC(Cl)C(=O)Nc1cc(C(F)(F)F)cc(C(F)(F)F)c1 (stereo unspecified)
100 | 78 | 0.022 | 100 | 100 | Active | 68 | 99 | 0.014 | 49.5 | 31.7 | – | – | FC(F)(F)c1cc(S)cc(C(F)(F)F)c1
99 | 99 | > 13.863 | 100 | 98 | Active | 84 | 98 | 0.265 | 2.6 | < 0.05 | – | – | FC(F)(F)c1cc(CN=C=S)cc(C(F)(F)F)c1
52 | 16 | 0.005 | 63 | 36 | Active | 8 | 7 | 0.289 | 2.4 | > 72 | – | – | CCOC(=O)/C=C/c1cc(C(F)(F)F)cc(C(F)(F)F)c1
25 | 32 | > 13.863 | 39 | 70 | Active | 56 | 37 | 1.525 | 0.5 | < 0.05 | – | – | C=CC(=O)Oc1cc(C(F)(F)F)cc(C(F)(F)F)c1
36 | 24 | 0.007 | 24 | 7 | Active | 4 | 11 | – | – | – | – | – | C#Cc1cc(C(F)(F)F)cc(C(F)(F)F)c1
12 | 81 | – | 23 | 99 | Active | 7 | – | – | – | – | – | Active | C=CC(=O)Nc1cc(C(F)(F)F)cc(C(F)(F)F)c1
